The record followed here is ChEMBL document CHEMBL3526105, “Cytochrome P450-mediated oxidative metabolism of abused synthetic cannabinoids found in K2/Spice: identification of novel cannabinoid receptor ligands” (Drug Metab Dispos, 2012).

The nature of data set [1]: Drug metabolism in human urine assessed as (1-(4-hydroxypentyl)-1H-indol-3-yl)(naphthalen-1-yl)methanone formation by LC-MS/MS analysis. It is filed as ADME, tissue-based. The gist of the method:
(§1)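 Urine from suspected users (40 μl) incubated with or without β-glucuronidase (1.6 U/μl final) in 0.1 M sodium acetate pH 5.0, 60 min at 37°C with shaking. Analysed by positive-ESI LC-MS/MS against standards matrix-matched in blank pooled human urine, with confirmation by enhanced product ion spectra.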

Data set [2] relates to Liver microsome. The experiment in a line: Drug metabolism in human liver microsomes assessed as (6-hydroxy-1-pentyl-1H-indol-3-yl)(naphthalen-1-yl)methanone formation at 10 uM after 20 mins by LC-MS/MS analysis. Type of data set: ADME. The gist of the method: (§2)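 Pooled human liver microsomes (75 μg) incubated with 10 μM substrate in 0.1 M KPO4 pH 7.4 with NADPH-regenerating system at 37°C. Reaction stopped with ethanol, centrifuged. Analytes quantified by positive-ESI LC-MS/MS against standards matrix-matched in reaction mixture, with confirmation by SRM-triggered enhanced product ion spectra library matching.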
For orientation: Liver microsomes are a subcellular fraction often used to study metabolism.

In data set [3] the test system is Liver microsome. Nature of the data set: Drug metabolism in human liver microsomes assessed as (5-hydroxy-1-pentyl-1H-indol-3-yl)(naphthalen-1-yl)methanone formation at 10 uM after 20 mins by LC-MS/MS analysis. Type of data set: ADME. In outline:
as §2

The test system of data set [4] is Liver microsome. The experiment in a line: Drug metabolism in human liver microsomes assessed as (7-hydroxy-1-pentyl-1H-indol-3-yl)(naphthalen-1-yl)methanone formation at 10 uM after 20 mins by LC-MS/MS analysis. Type of data set: ADME. In outline: as §2
Data set [5] can be described thus: Drug metabolism in human urine assessed as 5-(3-(1-naphthoyl)-1H-indol-1-yl)pentanoic acid formation by LC-MS/MS analysis. Type of data set: ADME, tissue-based. In outline: as §1
Data set [6] can be described thus: Drug metabolism in human urine assessed as (1-(5-hydroxypentyl)-1H-indol-3-yl)(naphthalen-1-yl)methanone formation by LC-MS/MS analysis. It is filed as ADME, tissue-based. In outline:
as §1

For data set [7], the target named is T1, Cytochrome P450 2E1 (Homo sapiens, UniProt P05181). Nature of the data set: Drug metabolism assessed as human recombinant CYP2E1-mediated (1-(5-hydroxypentyl)-1H-indol-3-yl)(naphthalen-1-yl)methanone formation at 10 uM after 90 mins by LC-MS/MS analysis. It is filed as ADME. Particulars: recombinant enzyme, 1.5 h. The gist of the method:
(§3)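 Recombinant human CYP2E1 or CYP3A4 (2 pmol) incubated with substrate at 10 μM final, dried from ethanol. Buffer 0.1 M KPO4 pH 7.4 with NADPH-regenerating system, which starts the reaction. 90 min at 37°C, triplicate, with no-substrate, no-protein and no-NADPH controls. Stopped with ethanol, centrifuged, and metabolites quantified by LC-MS/MS.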

Data set [8] has as its target T1, Cytochrome P450 2E1. Nature of the data set: Drug metabolism assessed as human recombinant CYP2E1-mediated 5-(3-(1-naphthoyl)-1H-indol-1-yl)pentanoic acid formation at 10 uM after 90 mins by LC-MS/MS analysis. Type of data set: ADME. Particulars: recombinant enzyme, 1.5 h. The gist of the method:
as §3

Data set [9] concerns the target T1, Cytochrome P450 2E1. Nature of the data set: Drug metabolism assessed as human recombinant CYP2E1-mediated (1-(4-hydroxypentyl)-1H-indol-3-yl)(naphthalen-1-yl)methanone formation at 10 uM after 90 mins by LC-MS/MS analysis. Type of data set: ADME. Conditions: recombinant enzyme, 1.5 h. In outline:
as §3

Data set [10] deals with T2, Cytochrome P450 3A4 (Homo sapiens, UniProt P08684). The experiment in a line: Drug metabolism assessed as human recombinant CYP3A4-mediated (1-(5-hydroxypentyl)-1H-indol-3-yl)(naphthalen-1-yl)methanone formation at 10 uM after 90 mins by LC-MS/MS analysis. It is filed as ADME. Particulars: recombinant enzyme, 1.5 h. The gist of the method: as §3
The target of data set [11] is T2, Cytochrome P450 3A4. The experiment in a line: Drug metabolism assessed as human recombinant CYP3A4-mediated 5-(3-(1-naphthoyl)-1H-indol-1-yl)pentanoic acid formation at 10 uM after 90 mins by LC-MS/MS analysis. Conditions: recombinant enzyme, 1.5 h. It is filed as ADME. In outline:
as §3

For data set [12], the target named is T2, Cytochrome P450 3A4. The experiment in a line: Drug metabolism assessed as human recombinant CYP3A4-mediated (1-(4-hydroxypentyl)-1H-indol-3-yl)(naphthalen-1-yl)methanone formation at 10 uM after 90 mins by LC-MS/MS analysis. Type of data set: ADME. Particulars: recombinant enzyme, 1.5 h. In outline:
as §3

A further data set has as its target Cytochrome b5 (Homo sapiens, UniProt P00167). Nature of the data set: Drug metabolism assessed as cytochrome b5 (unknown origin)-mediated (5-hydroxy-1-pentyl-1H-indol-3-yl)(naphthalen-1-yl)methanone formation at 10 uM after 90 mins by LC-MS/MS analysis in presence of oxidoreductase. It is filed as ADME. Conditions: 1.5 h.
Another data set deals with Cannabinoid receptor 1 (Mus musculus, UniProt P47746). The experiment in a line: Displacement of [3H]CP-55,940 from CB1 receptor in B6SJL mouse brain membrane after 90 mins by liquid scintillation spectrophotometric analysis. It is filed as cell membranes. The gist of the method: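 B6SJL mouse brain membranes (50 μg) with 0.2 nM [3H]CP-55,940 and competitor at 0.1 nM–10 μM. Buffer 5 mM MgCl2, 50 mM Tris, 0.05% BSA; 90 min at room temperature, triplicate. Nonspecific binding set with 10 μM WIN-55,212-2. Filtered on GF/B, washed with Tris/BSA, counted by scintillation. Specific binding given as % of vehicle.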
In general terms: Displacement assays read how much labelled ligand stays bound in the presence of the test substance.

Data set [13] addresses Cannabinoid receptor 1 (Mus musculus) (UniProt P47746). The experiment in a line: Activation of CB1 receptor in B6SJL mouse brain membrane assessed as [35S]-GTPgammaS binding at 10 uM after 30 mins by liquid scintillation spectrophotometric analysis. Type of data set: functional, cell membranes. The gist of the method:
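Mouse brain membrane homogenate (25 μg; whole B6SJL brains, pooled, Dounce-homogenised, spun 40,000g three times). Incubated with […], 0.1 nM [35S]GTPγS in 20 mM HEPES, 10 mM MgCl2, 100 mM NaCl, 20 U/l adenosine deaminase, 0.05% BSA, 30 min at 30°C, triplicate. Nonspecific binding with 10 μM unlabelled GTPγS. Stopped by GF/B filtration; filters counted by scintillation.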
A general note: GTPγS is a poorly hydrolysed GTP analogue; its binding reports G protein activation.

Data set [14] shares this target. Nature of the data set: Activation of CB1 receptor in B6SJL mouse brain membrane assessed as [35S]-GTPgammaS binding at 10 uM after 30 mins by liquid scintillation spectrophotometric analysis in presence of O-2050. Type of data set: functional, cell membranes.

Molecules are shown by their SMILES. Active and inactive are the calls of the source. No cut-off for these calls is given here.

T2 sequence (P08684 whole entry): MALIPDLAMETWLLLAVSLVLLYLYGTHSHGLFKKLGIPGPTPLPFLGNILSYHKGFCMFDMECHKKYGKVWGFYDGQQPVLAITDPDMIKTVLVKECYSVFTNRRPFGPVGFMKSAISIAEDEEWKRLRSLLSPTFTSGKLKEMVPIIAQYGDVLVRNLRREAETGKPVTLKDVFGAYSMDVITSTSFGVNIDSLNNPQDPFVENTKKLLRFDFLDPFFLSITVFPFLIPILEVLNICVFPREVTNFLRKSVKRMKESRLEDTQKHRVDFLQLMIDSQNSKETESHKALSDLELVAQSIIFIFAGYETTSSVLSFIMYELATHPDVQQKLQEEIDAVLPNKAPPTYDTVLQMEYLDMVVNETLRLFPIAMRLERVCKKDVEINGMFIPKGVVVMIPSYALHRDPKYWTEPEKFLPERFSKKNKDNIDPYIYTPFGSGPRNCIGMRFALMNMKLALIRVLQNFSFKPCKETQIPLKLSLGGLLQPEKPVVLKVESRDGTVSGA
T1 sequence (P05181 whole entry): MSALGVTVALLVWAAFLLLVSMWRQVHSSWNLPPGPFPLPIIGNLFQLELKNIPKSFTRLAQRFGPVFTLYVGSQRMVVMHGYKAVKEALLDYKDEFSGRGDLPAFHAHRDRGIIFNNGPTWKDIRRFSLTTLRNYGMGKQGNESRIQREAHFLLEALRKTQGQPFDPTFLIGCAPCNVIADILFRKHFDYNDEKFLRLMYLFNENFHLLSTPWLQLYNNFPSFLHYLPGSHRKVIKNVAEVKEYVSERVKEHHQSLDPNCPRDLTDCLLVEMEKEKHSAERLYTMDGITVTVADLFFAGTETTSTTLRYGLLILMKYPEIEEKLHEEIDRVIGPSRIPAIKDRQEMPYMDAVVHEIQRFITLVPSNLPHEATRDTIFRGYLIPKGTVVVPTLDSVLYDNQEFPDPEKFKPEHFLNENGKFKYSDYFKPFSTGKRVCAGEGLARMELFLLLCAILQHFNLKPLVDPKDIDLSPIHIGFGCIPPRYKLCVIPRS
Sequence of Cannabinoid receptor 1 (Mus musculus) (P47746 whole entry): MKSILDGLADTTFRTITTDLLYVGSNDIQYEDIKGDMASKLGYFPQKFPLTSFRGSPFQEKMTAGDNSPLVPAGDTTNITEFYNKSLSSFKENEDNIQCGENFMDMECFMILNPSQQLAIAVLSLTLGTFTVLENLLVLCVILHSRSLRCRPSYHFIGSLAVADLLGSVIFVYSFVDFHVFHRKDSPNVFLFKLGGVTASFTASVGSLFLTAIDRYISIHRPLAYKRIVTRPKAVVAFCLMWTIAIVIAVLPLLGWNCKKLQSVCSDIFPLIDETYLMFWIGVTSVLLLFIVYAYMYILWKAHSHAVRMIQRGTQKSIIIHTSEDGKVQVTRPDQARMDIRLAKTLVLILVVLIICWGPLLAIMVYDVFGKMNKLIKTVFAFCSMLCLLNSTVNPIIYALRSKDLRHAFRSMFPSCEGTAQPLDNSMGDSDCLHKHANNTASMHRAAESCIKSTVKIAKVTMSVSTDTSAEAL
Sequence of Cannabinoid receptor 1 (P47746 whole entry): as above
Sequence of Cytochrome b5 (P00167 whole entry): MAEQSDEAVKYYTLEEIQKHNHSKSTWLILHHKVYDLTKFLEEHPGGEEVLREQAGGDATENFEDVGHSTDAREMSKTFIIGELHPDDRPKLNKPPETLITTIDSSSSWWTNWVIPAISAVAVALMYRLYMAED

Broadly, the Ki is the dissociation constant of the complex between target and ligand, obtained from inhibition or displacement. Low readings indicate higher affinity, high ones lower affinity. Regarding `CCCCCn1cc(C(=O)c2cccc3ccccc23)c2ccccc21`, the Drug metabolism entry (in data set [1]; with Liver microsome [2]; in the data set on Liver microsome [3]; in the data set with Liver microsome [4]; in data set [5]; in [6]) was “metabolite_detected” in each case. The Drug metabolism entry at Cytochrome P450 2E1 [7], on Cytochrome P450 2E1 [8], at Cytochrome P450 2E1 [9], on Cytochrome P450 3A4 [10], at Cytochrome P450 3A4 [11] and at Cytochrome P450 3A4 [12] was “metabolite_not_detected” in each case. In addition, the Drug metabolism entry at Cytochrome b5 is “metabolite_detected”. Further, the Ki on Cannabinoid receptor 1 stood at 1.3 nM. The result in data set [13] was Active. Moreover, the result in data set [14] was inactive.
